SMILES strings stand for the structures.

In this experiment the test system is U2OS HRE-luciferase reporter, luminescence. The experiment in a line: activators of HIF pathway HRE-luciferase reporter, dose response, U2OS cells, luminescence, dry powder, set 10 (AID 504588). In outline: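 Test system: U2OS cells with stable 3×HRE-luciferase reporter; amount: 6,000 cells per well; dosing: dose series in 3-fold dilution steps; timing: 24 h compound exposure at 37 °C, 5% CO2, 21% O2; signal: Steady-Glo luminescence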
On the technique in general: A reporter such as luciferase makes a cellular process visible.
For `Clc1cccc(CNc2nc(-c3ccccn3)nnc2-c2ccccc2)c1`, the AC40 was 1310 nM.
As for `c1ccc(-c2cccc(CNc3nc(-c4ccccn4)nnc3-c3ccccc3)c2)cc1`, the figure is 721 nM.
The same measure for `c1ccc(-c2ccc(CNc3nc(-c4ccccn4)nnc3-c3ccccc3)cc2)cc1`: 360 nM; for `CC(C)(C)CCNc1nc(-c2ccccn2)nnc1-c1ccccc1`: 940 nM.
In the case of `CC(C)(C)c1ccc(CNc2nc(-c3ccccn3)nnc2-c2ccccc2)cc1`, the AC40 is 447 nM.
In the case of `c1ccc(CCNc2nc(-c3ccccn3)nnc2-c2ccccc2)cc1`, the AC40 is 2520 nM.

These data come from PubChem BioAssay AID504588 (Broad Institute, 2011).
